Activity calls are given as the source filed them. The rule behind the calls is not given here.
Key:
[1] = tested on: Breast cancer cell line; assay: Synergistic antitumor activity against human CRCM404 negative breast cancer cells orthotopically xenografted in NSG mouse model of PDX assessed as reduction ALDHbr cells at 50 mg/kg, ip 5 out of 7 for 2 weeks cotreated with salinomycin by LSR2 cytometer analysis; type: functional
[2] = tested on: SUM-159-PT; assay: Antitumor activity against human SUM159 cells assessed as K-score by measuring ALDHbr cells by LSR2 cytometer; type: functional
Method in brief: (§1)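 Cell lines exposed for 72 h in adherent culture to a range of concentrations centred on the MTS-derived IC50. ALDHbr proportion measured by ALDEFLUOR flow cytometry (LSR2). K-score is the linear regression coefficient, on log10-transformed doses, between the untreated condition and the dose predicted to give a 50% decrease or increase in ALDHbr proportion versus control.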

[3] = tested on: Breast cancer cell line; assay: Synergistic antitumor activity against human reimplanted CRCM434 negative breast cancer cells orthotopically xenografted in NSG mouse model of PDX assessed as reduction tumor volume at 50 mg/kg, ip 5 out of 7 for 2 weeks cotreated with salinomycin by limiting dilation analysis; type: functional, organism-based
[4] = Antitumor activity against human BrCa-MZ-01 cells assessed as K-score by measuring ALDHbr cells by LSR2 cytometer; type: functional; method in brief: as §1
[5] = tested on: Breast cancer cell line; assay: Synergistic antitumor activity against human CRCM494 negative breast cancer cells orthotopically xenografted in NSG mouse model of PDX assessed as reduction in tumor volume at 50 mg/kg, ip 5 out of 7 for 2 weeks cotreated with salinomycin; type: functional, organism-based
Method in brief: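 Orthotopic PDX in NSG mice, 100,000 cells per fat pad, two pads per mouse; treatment from ~80 mm³ tumours with salinomycin i.p. 3 mg/kg daily 14 days, JQ1 i.p. 50 mg/kg 5 of 7 days for 2 weeks, or combination, against placebo DMSO/HPCD 10% (1:9). Tumour growth monitored; n = 10 tumours per group.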

[6] = tested on: SUM-159-PT; assay: Synergistic anticancer activity against human SUM159 cells assessed as decrease in docetaxel induced ALDHbr cells at 62 nM in presence of salinomycin by LSR2 cytometer analysis; type: functional, cell-based
Method in brief: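 SUM159 or SUM149 cells treated 72 h in adherent conditions; docetaxel combined with other drugs at 2 nM; combination doses chosen from synergy distributions (Sal/JQ1 62 nM/62 nM). ALDEFLUOR staining with DEAB control, flow cytometry on LSR2. n = 8; Student's t-test; mean ± SD.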

[7] = tested on: SUM-159-PT; assay: Synergistic anticancer activity against human SUM159 cells at 500 nM incubated for 72 hrs in presence of salinomycin by ALDEFLUOR staining based flow cytometric analysis; type: functional, cell-based
[8] = tested on: SUM149PT; assay: Antitumor activity against human SUM149 cells assessed as K-score by measuring ALDHbr cells by LSR2 cytometer; type: functional; method in brief: as §1
[9] = tested on: Breast cancer cell line; assay: Synergistic apoptosis activity in patient-derived breast cancer cells orthotopically xenografted in NSG mouse model of PDX assessed as increase in cleaved caspase-3 at 50 mg/kg, ip 5 out of 7 for 2 weeks by Immunostaining analysis; type: functional, organism-based; settings: Homo sapiens
Method in brief: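 Paraffin sections of treated PDX tumours deparaffinised and subjected to antigen retrieval in citrate buffer pH 6. Peroxidase staining with ready-to-use Ki67 or cleaved caspase-3 antibody, DAB substrate, haematoxylin counterstain. Proportion of positive cells quantified; n = 3; t-test.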

[10] = Antitumor activity against human S68 cells assessed as K-score by measuring ALDHbr cells by LSR2 cytometer; type: functional; method in brief: as §1
[11] = tested on: SUM149PT; assay: Synergistic anticancer activity against human SUM149 cells assessed as decrease in docetaxel induced primary tumor sphere formation at 62 nM incubated for 72 hrs in presence of salinomycin by Extreme limiting dilution analysis; type: functional, cell-based
Method in brief: (§2)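 72 h adherent pretreatment (Sal/JQ1 62 nM/62 nM; docetaxel added at 2 nM where used), then single cells plated in ultra-low attachment 96-well plates in serum-free mammary epithelium basal medium at 25/10/5/3/2/1 cells/well (18–36 wells/condition). Wells with ≥1 sphere after 10 days scored positive; sphere-forming frequency by ELDA. Secondary spheres from dissociated primary spheres. n = 4; pairwise chi-square.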

[12] = tested on: Breast cancer cell line; assay: Synergistic antitumor activity against human CRCM434 negative breast cancer cells orthotopically xenografted in NSG mouse model of PDX assessed as reduction ALDHbr cells at 50 mg/kg, ip 5 out of 7 for 2 weeks cotreated with salinomycin by LSR2 cytometer analysis; type: functional
[13] = tested on: SUM-159-PT; assay: Anticancer activity against human SUM159 cells expressing BFP assessed as reduction in ALDHbr cell at 50 nM by LSR2 cytometer analysis; type: functional
[14] = tested on: Breast cancer cell line; assay: Antitumor activity against human CRCM404 negative breast cancer cells orthotopically xenografted in NSG mouse model of PDX assessed as reduction in tumor volume at 50 mg/kg, ip 5 out of 7 for 2 weeks; type: functional, organism-based
Method in brief: (§3)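 Chemo-naïve triple-negative PDX cells injected at 100,000 per fat pad, two fat pads per NSG mouse. At ~80 mm³ tumours, mice received i.p. 3 mg/kg daily for 14 days or 50 mg/kg 5 of 7 days for 2 weeks; placebo was DMSO/HPCD 10% (1:9). Five mice (10 tumours) per group. Tumour growth monitored; after 2 weeks tumours dissociated, mouse cells excluded via anti-H2Kd, ALDHbr measured by ALDEFLUOR flow cytometry and normalised to vehicle.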

[15] = tested on: MDA-MB-436; assay: Antitumor activity against human MDA-MB-436 cells assessed as K-score by measuring ALDHbr cells by LSR2 cytometer; type: functional; method in brief: as §1
[16] = tested on: Breast cancer cell line; assay: Antitumor activity against human CRCM434 negative breast cancer cells orthotopically xenografted in NSG mouse model of PDX assessed as reduction ALDHbr cells at 50 mg/kg, ip 5 out of 7 for 2 weeks by LSR2 cytometer analysis; type: functional, organism-based; method in brief: as §3
[17] = tested on: SUM-159-PT; assay: Synergistic anticancer activity against human SUM159 cells assessed as decrease in secondary tumor sphere formation at 62 nM incubated for 72 hrs in presence of salinomycin by Extreme limiting dilution analysis; type: functional; method in brief: as §2
[18] = tested on: SUM-159-PT; assay: Synergistic anticancer activity against human SUM159 cells expressing BFP assessed as reduction in ALDHbr cell 50 nM in presence of salinomycin by LSR2 cytometer analysis; type: functional

Structure (SMILES): Cc1sc2c(c1C)C(c1ccc(Cl)cc1)=N[C@@H](CC(=O)OC(C)(C)C)c1nnc(C)n1-2
- fold change (FC) [1]: 2
- Activity [2]: -0.2
- Activity [3]: Active
- Activity [4]: -0.03
- Activity [5]: Active
- Activity [6]: Active
- Activity [7]: inactive
- Activity [8]: -0.13
- Activity [9]: inactive
- Activity [10]: -0.15
- Activity [11]: Active
- fold change (FC) [12]: 2
- fold change (FC) [13]: 2
- Activity [14]: Active
- Activity [15]: -0.15
- Activity [16]: Active
- fold change (FC) [17]: 5.4
- fold change (FC) [18]: 4
